Laboratory results taken from ChEMBL document CHEMBL4706499, “PTG-0861: A novel HDAC6-selective inhibitor as a therapeutic strategy in acute myeloid leukaemia” (Eur J Med Chem, 2020).
Calls of active or inactive are those of the source. The rule behind the calls is not given here.

Legend:
MM1.S = assay: Cytotoxicity against human MM1.S cells measured after 72 hrs by spectrophotometer method; format: functional, cell-based
[1] = target: T1, Protein deacetylase HDAC6 (Homo sapiens) (UniProt Q9UBN7); assay: Inhibition of HDAC6 in human MV4-11 cells assessed as increase in acetylation of alpha tubulin at 0.5 uM measured after 6 hrs by Western blot assay relative to histone H4 acetylation; format: cell-based
T1 sequence (whole entry): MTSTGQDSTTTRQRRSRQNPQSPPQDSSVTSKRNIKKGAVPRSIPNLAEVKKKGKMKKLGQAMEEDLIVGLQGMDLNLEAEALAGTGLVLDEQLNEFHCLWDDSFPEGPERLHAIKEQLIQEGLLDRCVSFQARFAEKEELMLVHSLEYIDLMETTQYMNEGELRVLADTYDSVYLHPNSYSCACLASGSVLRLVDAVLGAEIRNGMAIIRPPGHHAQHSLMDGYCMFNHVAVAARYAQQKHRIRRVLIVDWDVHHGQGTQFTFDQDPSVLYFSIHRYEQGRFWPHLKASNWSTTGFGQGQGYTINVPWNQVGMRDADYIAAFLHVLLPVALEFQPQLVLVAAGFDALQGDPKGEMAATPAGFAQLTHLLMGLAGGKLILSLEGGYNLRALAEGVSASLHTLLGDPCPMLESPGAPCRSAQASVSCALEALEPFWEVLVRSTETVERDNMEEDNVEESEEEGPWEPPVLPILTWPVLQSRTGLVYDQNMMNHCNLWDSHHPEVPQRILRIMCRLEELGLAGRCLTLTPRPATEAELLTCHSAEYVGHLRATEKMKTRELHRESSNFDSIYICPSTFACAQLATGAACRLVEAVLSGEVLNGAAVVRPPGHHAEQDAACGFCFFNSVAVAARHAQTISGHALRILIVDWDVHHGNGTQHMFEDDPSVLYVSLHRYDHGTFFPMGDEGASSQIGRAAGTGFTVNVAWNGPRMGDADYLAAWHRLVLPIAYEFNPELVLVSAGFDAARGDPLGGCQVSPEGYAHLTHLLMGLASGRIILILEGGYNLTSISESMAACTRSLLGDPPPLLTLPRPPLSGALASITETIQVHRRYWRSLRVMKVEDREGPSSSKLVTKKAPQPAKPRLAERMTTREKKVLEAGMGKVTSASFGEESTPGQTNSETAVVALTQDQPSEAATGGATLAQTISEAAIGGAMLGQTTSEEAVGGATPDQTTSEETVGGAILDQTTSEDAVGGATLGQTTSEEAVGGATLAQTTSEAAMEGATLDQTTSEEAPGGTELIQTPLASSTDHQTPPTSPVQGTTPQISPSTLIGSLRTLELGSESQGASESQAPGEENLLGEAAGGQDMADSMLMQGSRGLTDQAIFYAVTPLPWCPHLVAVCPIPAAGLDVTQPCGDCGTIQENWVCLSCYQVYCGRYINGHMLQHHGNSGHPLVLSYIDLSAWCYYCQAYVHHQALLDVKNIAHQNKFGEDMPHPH
Method in brief: (§1)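 MV4-11 cells were exposed to a range of concentrations for 6 h. Protein extracts were run on SDS-PAGE and immunoblotted for acetylated α-tubulin, acetylated histone H3 and acetylated histone H4, with HSC70 as the loading reference. A representative blot of three independent experiments is shown.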

[2] = target: T1, Protein deacetylase HDAC6 (Homo sapiens); assay: Inhibition of HDAC6 in human MV4-11 cells assessed as increase in acetylation of alpha tubulin at 0.5 uM measured after 6 hrs by Western blot assay relative to histone H3 acetylation; format: cell-based; method in brief: as §1
MV4-11 [3] = assay: Cytotoxicity against human MV4-11 cells measured after 72 hrs by spectrophotometer method; format: functional, cell-based; details: MV4-11, 72 h
RPMI-8226 = assay: Cytotoxicity against human RPMI-8226 cells measured after 72 hrs by spectrophotometer method; format: functional, cell-based; details: RPMI-8226, 72 h
MV4-11 [4] = assay: Induction of apoptosis in human MV4-11 cells assessed as late apoptotic cells at 4 microM measured after 18 hrs by Annexin V/Propidium iodide stain based Flow cytometry assay (reference value: 4.91%); format: functional
HUVEC = assay: Cytotoxicity against human HUVEC cells measured after 72 hrs by spectrophotometer method; format: cell-based
Fibroblast [5] = assay: Cytotoxicity against human fibroblasts measured after 72 hrs by spectrophotometer method; format: cell-based
Fibroblast [6] = assay: Cytotoxicity against pooled human fibroblasts measured after 72 hrs by spectrophotometer method; format: cell-based
Histone deacetylase 6 = target: T2, Histone deacetylase 6 (Danio rerio, UniProt F8W4B7); assay: Inhibition of N-terminal 6 His-SUMO tagged Zebrafish HDAC6 CD2 domain expressed in Escherichia coli BL21(DE3) RILP pretreated for 10 mins before FITC-M344 addition and measured after 10 mins by fluorescence polarization competition assay
T2 sequence (F8W4B7 whole entry): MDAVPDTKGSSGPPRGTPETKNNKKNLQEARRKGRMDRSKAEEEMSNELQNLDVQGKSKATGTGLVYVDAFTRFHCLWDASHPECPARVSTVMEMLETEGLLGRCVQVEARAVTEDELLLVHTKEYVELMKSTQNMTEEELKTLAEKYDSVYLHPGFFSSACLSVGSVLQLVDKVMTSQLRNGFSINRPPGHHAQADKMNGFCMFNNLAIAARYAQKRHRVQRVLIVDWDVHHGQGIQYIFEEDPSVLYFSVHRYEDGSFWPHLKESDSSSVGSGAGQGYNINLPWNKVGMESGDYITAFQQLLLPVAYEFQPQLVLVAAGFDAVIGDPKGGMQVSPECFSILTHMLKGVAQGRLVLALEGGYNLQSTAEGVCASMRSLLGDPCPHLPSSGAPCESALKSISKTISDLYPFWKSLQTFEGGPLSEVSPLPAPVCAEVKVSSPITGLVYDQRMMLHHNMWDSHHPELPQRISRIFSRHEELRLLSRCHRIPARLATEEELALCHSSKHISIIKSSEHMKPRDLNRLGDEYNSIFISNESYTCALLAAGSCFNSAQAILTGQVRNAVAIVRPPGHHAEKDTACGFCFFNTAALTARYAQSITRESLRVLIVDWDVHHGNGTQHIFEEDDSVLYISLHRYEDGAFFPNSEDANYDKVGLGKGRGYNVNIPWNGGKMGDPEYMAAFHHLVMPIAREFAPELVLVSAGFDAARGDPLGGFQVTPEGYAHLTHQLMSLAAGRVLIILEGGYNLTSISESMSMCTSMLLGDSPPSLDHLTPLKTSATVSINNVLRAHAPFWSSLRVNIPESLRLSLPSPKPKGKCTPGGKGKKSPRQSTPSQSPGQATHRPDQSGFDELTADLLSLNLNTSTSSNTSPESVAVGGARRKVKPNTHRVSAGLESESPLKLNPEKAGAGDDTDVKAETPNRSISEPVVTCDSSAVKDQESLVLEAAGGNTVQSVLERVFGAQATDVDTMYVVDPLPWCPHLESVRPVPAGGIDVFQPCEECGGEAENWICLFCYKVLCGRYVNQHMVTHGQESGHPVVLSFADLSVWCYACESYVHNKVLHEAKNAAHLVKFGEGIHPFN

[7] = target: Class 1 histone deacetylase (Homo sapiens) (UniProt Q13547+O15379+Q92769+Q9BY41); assay: Inhibition of HDAC class 1 in human MV4-11 cells assessed as upregulation of acetylation of H3 histone at 5 uM measured after 6 hrs by Western blot assay; format: cell-based; method in brief: as §1
Sequence of Class 1 histone deacetylase (Homo sapiens) (O15379 whole entry, looked up): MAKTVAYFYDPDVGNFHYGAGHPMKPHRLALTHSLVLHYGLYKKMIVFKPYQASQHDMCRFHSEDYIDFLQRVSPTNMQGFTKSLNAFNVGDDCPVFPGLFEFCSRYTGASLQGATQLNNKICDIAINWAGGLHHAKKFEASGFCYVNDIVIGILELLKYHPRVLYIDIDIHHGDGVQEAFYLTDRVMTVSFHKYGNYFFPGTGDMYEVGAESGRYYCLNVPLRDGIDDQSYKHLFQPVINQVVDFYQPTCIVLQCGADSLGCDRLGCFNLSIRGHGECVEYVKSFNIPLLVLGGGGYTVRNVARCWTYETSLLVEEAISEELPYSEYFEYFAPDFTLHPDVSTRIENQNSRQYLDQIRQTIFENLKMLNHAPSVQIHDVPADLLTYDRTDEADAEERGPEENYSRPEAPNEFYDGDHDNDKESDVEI
Sequence of Class 1 histone deacetylase (Homo sapiens) (Q13547 whole entry, looked up): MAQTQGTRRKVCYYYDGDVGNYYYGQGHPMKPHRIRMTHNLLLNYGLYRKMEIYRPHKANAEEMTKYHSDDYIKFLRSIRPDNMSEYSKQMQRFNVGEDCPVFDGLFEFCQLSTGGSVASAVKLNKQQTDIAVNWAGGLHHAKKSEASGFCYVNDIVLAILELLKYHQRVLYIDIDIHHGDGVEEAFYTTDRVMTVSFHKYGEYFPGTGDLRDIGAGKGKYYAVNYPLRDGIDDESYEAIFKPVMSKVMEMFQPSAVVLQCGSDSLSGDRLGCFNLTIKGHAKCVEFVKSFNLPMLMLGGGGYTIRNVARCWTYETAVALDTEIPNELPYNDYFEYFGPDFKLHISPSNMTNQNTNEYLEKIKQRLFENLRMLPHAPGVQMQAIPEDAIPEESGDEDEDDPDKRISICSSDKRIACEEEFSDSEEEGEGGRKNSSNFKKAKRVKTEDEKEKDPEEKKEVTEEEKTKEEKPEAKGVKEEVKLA
Sequence of Class 1 histone deacetylase (Homo sapiens) (Q92769 whole entry, looked up): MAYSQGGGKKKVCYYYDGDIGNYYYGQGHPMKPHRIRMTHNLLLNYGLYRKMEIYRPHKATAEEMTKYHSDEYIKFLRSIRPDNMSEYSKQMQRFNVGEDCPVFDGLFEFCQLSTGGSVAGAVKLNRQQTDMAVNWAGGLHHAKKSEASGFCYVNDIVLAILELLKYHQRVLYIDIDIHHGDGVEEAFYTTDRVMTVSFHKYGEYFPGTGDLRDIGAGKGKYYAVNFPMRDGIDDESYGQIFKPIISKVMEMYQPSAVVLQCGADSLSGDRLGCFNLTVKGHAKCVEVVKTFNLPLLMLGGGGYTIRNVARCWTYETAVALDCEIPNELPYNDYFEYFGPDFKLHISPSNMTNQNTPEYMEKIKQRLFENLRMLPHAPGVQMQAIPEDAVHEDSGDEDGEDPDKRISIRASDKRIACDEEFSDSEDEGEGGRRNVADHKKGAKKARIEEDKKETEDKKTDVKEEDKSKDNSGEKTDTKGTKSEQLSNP
Sequence of Class 1 histone deacetylase (Homo sapiens) (Q9BY41 whole entry, looked up): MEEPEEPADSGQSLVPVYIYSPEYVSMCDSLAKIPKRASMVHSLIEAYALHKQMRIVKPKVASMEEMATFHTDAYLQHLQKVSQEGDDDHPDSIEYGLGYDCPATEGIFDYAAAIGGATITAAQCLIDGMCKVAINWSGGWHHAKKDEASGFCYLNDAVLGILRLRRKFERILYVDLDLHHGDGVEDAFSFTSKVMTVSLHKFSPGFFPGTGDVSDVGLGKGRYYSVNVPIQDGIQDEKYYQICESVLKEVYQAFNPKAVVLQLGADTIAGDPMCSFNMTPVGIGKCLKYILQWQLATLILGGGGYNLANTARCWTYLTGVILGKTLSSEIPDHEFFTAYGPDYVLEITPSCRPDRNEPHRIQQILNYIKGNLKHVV

[8] = Cytotoxicity against human MRC9 cells measured after 72 hrs by spectrophotometer method; format: cell-based; details: MRC9, 72 h
[9] = Selectivity ratio of IC50 for full length recombinant human HDAC3 to IC50 for full length recombinant human HDAC6
[10] = Cytotoxicity against human MRC9 cells; format: functional, cell-based

SMILES	IC50 (MM1.S)	Activity [1]	Activity [2]	IC50 (MV4-11 [3])	IC50 (RPMI-8226)	Activity (MV4-11 [4])	IC50 (HUVEC)	IC50 (Fibroblast [5])	IC50 (Fibroblast [6])	IC50 (Histone deacetylase 6)	inhibition [7]	IC50 [8]	Ratio IC50 [9]	IC50 [10]
O=C(CCCCCCNC(=O)c1cnc(N(c2ccccc2)c2ccccc2Cl)nc1)NO [CITARINOSTAT]	1.52 µM	Active	Active	1.24 µM	3.16 µM	17%	4.9 µM	5.7 µM	7.4 µM	0.154 µM	Active	> 25 µM	–	–
CC(C)(C)c1ccc(C(=O)Nc2ccc(C(=O)NO)cc2)cc1	–	–	–	–	–	–	–	–	–	0.269 µM	–	> 25 µM	7.66	> 25 µM
O=C(CCCCCCNC(=O)c1cnc(N(c2ccccc2)c2ccccc2)nc1)NO [RICOLINOSTAT]	–	–	–	0.656 µM	–	–	–	–	–	0.09 µM	–	> 15 µM	–	–
